Experimental data: ChEMBL document CHEMBL4513216, “Probing the Open Global Health Chemical Diversity Library for Multistage-Active Starting Points for Next-Generation Antimalarials” (ACS Infect Dis, 2020)

assay: Toxicity liver stage against HepG2, at 10uM; type: cell-based; design: test concentration 10 uM, cell line HepG2-A16-CD81EGFP; conditions: human, HepG2-A16-CD81EGFP cells; read-out: INHIBITION
In short: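 Uninfected HepG2-A16-CD81EGFP cells, 3 × 10^3 per well, 1536-well, plated on prespotted compound at 10 μM final, parasite-free screening media added to match infected plates; puromycin 10 μM positive, DMSO 0.5% negative; run in parallel with 48 h PbLuc assay at 37 °C, 5% CO2; viability by CellTiter-Glo luminescence, normalized to controls.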

Compared with `COc1ncccc1CN1CC[C@H]2O[C@H](c3nnc(C)o3)CC[C@H]21`, `COc1ncccc1CN1CCC2(CC1)COCCN2C` is higher in cytotoxicity at 10 µM: 15.1% for the first, 16.6% for the second.

Going from `Cc1cc(C)n(CC2CCCN2Cc2ccc(F)cc2C#N)n1` (stereo not given) to `OCC1CCCCN1Cc1nc(Cc2cccc(F)c2)no1` (stereo not given), the cytotoxicity at 10 µM falls from 7.77% to -137%.

Compared with `CCCNC(=O)COc1ccc(C)cn1`, `CCSc1cc(C(=O)NCCC(=O)N(C)C)ccn1` is higher in cytotoxicity at 10 µM: -14.5% for the first, -5.41% for the second.

Going from `Cc1noc(-c2ccnc(N3CCN(C4CCOCC4)CC3)c2)n1` to `Cc1cccc(CN2C[C@@H]3CN(C4CCOCC4)C[C@@H]3C2=O)c1`, the cytotoxicity at 10 µM falls from 1.83% to -130%.

Going from `O=C(CN1CCC(c2nnc(C(F)(F)F)o2)CC1)Nc1cccc(Cl)c1` to `Cc1ccc(Cl)cc1N1CCN(CC(=O)NCc2ccco2)CC1`, the cytotoxicity at 10 µM rises from -1.53% to 1.67%.

Compared with `COc1ccc(C(=O)N2CC[C@@H]3[C@H](CC2)N(C)CCS3(=O)=O)cc1`, `COc1ccc(C2CCCN2S(=O)(=O)N(C)CC(C)C)cc1` (stereo not given) is higher in cytotoxicity at 10 µM: -117% for the first, -6.72% for the second.

First: CN(C)CCN(C)C[C@@H]1CN(Cc2cccc(O)c2)C[C@@H]1CO
Second: CCn1c(C)nnc1CN(C)C1CCN(CCc2ccncc2)C1 (stereo not given)
The cytotoxicity at 10 µM of the first is lower: 0.972% for the first, 3.97% for the second.

First: Cc1ccc(N(C)[C@@H]2CC[C@@H]3CN(C(=O)Cc4cccs4)C[C@@H]32)nn1
Second: Cc1nc(CN2CCO[C@H]3CN(C(=O)Cc4cccs4)C[C@H]32)cs1
The cytotoxicity at 10 µM of the first is higher: -13.5% for the first, -124% for the second.

Going from `Cc1ccc(N2C(=O)N[C@@H]3CCN(C(=O)C4CC4)[C@@H]3C2=O)cc1` to `CC(C)(C)CC(=O)N1CC[C@H]2NC(=O)N(Cc3ccccc3)C(=O)[C@H]21`, the cytotoxicity at 10 µM falls from 3.85% to -0.171%.

First: CC1CCN(C(=O)CSCc2nc(C3CC3)no2)CC1
Second: CCC(O)CN1CCN(C(=O)CCc2c(C)noc2Cl)CC1 (stereo not given)
The cytotoxicity at 10 µM of the first is higher: 1.26% for the first, -8.89% for the second.

First: CCC[C@H]1CN(C(=O)Cn2ccccc2=O)C[C@@H]1NS(C)(=O)=O
Second: Cc1ccccc1N1CCN(C(=O)Cn2ccnc2)CC1=O
The cytotoxicity at 10 µM of the first is higher: 11.1% for the first, -1.86% for the second.

First: CNC(=O)Cc1ccccc1NC(=O)NCc1ccc(SC)cc1
Second: NC(=O)C(CNC(=O)Cc1ccc(F)cc1)Cc1ccc(F)cc1 (stereo not given)
The cytotoxicity at 10 µM of the first is lower: -1.88% for the first, 3.02% for the second.

Going from `Nc1nc2c(c(N3CCC(CN4CCCC4=O)CC3)n1)CCNCC2` to `CC(=O)NCCC1CCN(c2nc(C(C)(C)C)nc3c2cnn3C)CC1`, the cytotoxicity at 10 µM rises from -3.95% to -0.891%.

Compared with `Cc1cccc2c1nc(CCO)n2-c1ccc(C(=O)N2CCCC2)o1`, `O=C(c1ccc(Br)o1)N1CCCCC1Cn1cccn1` (stereo not given) is lower in cytotoxicity at 10 µM: 7.39% for the first, -5.31% for the second.

Compared with `COc1ccc(C(CO)NC(=O)Nc2cccc(F)c2)cc1` (stereo not given), `COc1ccc(-c2cc(C(=O)N3N=C(C)CC3(O)C(F)(F)F)[nH]n2)cc1` (stereo not given) is higher in cytotoxicity at 10 µM: -4.82% for the first, 1.36% for the second.

Going from `CC(NC(=O)NCCCN1CCCC1=O)c1nncn1C` (stereo not given) to `COc1nn(C)c2c1CCCN(C(=O)c1cc[nH]n1)C2`, the cytotoxicity at 10 µM falls from -3.08% to -5.2%.

First: O=C(N1CCC2(CC1)[C@H](O)C[C@@H]2O)C1(c2ccccc2F)CC1
Second: NC(=O)CN1CC2(CCC1=O)CCN(Cc1ccccc1F)CC2
The cytotoxicity at 10 µM of the first is higher: 6.1% for the first, 1.81% for the second.

Compared with `CC1CCCCN1C(=O)COc1nc(Cc2ccc(F)cc2)no1` (stereo not given), `CCCc1cncnc1N1CCC(NCc2ccc(O)cc2)CC1` is higher in cytotoxicity at 10 µM: 1.43% for the first, 3.8% for the second.

Compared with `Cc1ccc2cc(CN(C)Cc3ccncn3)c(=O)[nH]c2c1`, `Cc1occc1CN(C)Cc1nc2c(cnn2C)c(=O)[nH]1` is lower in cytotoxicity at 10 µM: 10.3% for the first, 2.11% for the second.

Compared with `CC(C)n1ccnc1C1CCCN(c2ncccc2C(N)=O)C1` (stereo not given), `CCn1cc(-c2nccnc2C2CCCN(C(C)=O)C2)cn1` (stereo not given) is higher in cytotoxicity at 10 µM: -9.53% for the first, -6.03% for the second.

Going from `CC(C)c1nc(CN(C)Cc2ccc(O)c(Cl)c2)cs1` to `CN(CCOc1cccc(Cl)c1)Cc1nnc(C(C)(C)C)o1`, the cytotoxicity at 10 µM rises from -7.27% to 8.65%.

Going from `Cc1occc1C(=O)N1CCC2(CCCN(Cc3nccs3)C2)C1` (stereo not given) to `Cc1occc1C(=O)N1CCC[C@]2(C[C@@H](OCc3ccncc3)CO2)C1`, the cytotoxicity at 10 µM falls from -3.32% to -6.25%.

First: Cn1cc(CN2Cc3c(cnn3C)C(COCC3CC3)C2)cn1 (stereo not given)
Second: CCn1cc2c(n1)CN(S(=O)(=O)c1cn(C)cn1)CC2COC (stereo not given)
The cytotoxicity at 10 µM of the first is lower: -2.8% for the first, 5.41% for the second.

First: COCCCN1Cc2cccc(NC(=O)C(C)(C)C)c2C1
Second: COCCNC(=O)Cn1cc(NC(=O)c2ccc(C(C)(C)C)cc2)cn1
The cytotoxicity at 10 µM of the first is higher: 2.06% for the first, -9.94% for the second.

Going from `Cc1cc(CNC(=O)NCc2ccccc2N2CCOCC2)no1` to `Cc1ccccc1CN1C[C@@H]2COC[C@]2(CNC(=O)C2CCC2)C1`, the cytotoxicity at 10 µM falls from 1.15% to -110%.

Compared with `CCOc1ccc(C(=O)N(C)C)cc1NC(=O)c1ccsc1`, `Cc1ccccc1C(=O)NCC(=O)NCc1ccccn1` is lower in cytotoxicity at 10 µM: -0.12% for the first, -11.9% for the second.

Compared with `Cc1cc(C(=O)NCCC2CN(C)CCO2)c2cccc(C)c2n1` (stereo not given), `Cc1ccnn1CCC(=O)N1CCOC(CCc2ccccc2)C1` (stereo not given) is lower in cytotoxicity at 10 µM: -2.94% for the first, -51.1% for the second.

Going from `CC(Cc1ccccn1)N(C)C(=O)c1ncc[nH]1` (stereo not given) to `CSc1ccccc1C(=O)C1CCCN(Cc2ccccn2)C1` (stereo not given), the cytotoxicity at 10 µM falls from 3.04% to -6.12%.

Going from `CC1CN(C)c2ccccc2N(C(=O)c2ccc(=O)n(C)c2)C1` (stereo not given) to `Cc1cccc(COc2ccccc2C(=O)N2CCC(C(N)=O)CC2)c1`, the cytotoxicity at 10 µM falls from -3.51% to -7.08%.

Compared with `COCCC(=O)Nc1nc2c(OC)cc(F)cc2s1`, `COc1ccc(S(=O)(=O)NCCC(=O)NCc2ccoc2)cc1OC` is higher in cytotoxicity at 10 µM: -0.327% for the first, 10.8% for the second.

First: Cc1nc(CN2CCN(S(=O)(=O)N3CCCCC3)CC2)oc1C
Second: CN1CCC(c2nnc3n2CCN(S(=O)(=O)c2ccccc2Cl)C3)CC1
The cytotoxicity at 10 µM of the first is higher: 3.64% for the first, 2.58% for the second.

Going from `O=C(N1CCOCC1)N1C[C@@H]2OCCN(C(=O)c3ccco3)[C@@H]2C1` to `CCn1c(SCC(=O)N2CCOCC2)nc2cc(C)[nH]c2c1=O`, the cytotoxicity at 10 µM rises from -135% to 7.72%.

Going from `CCn1nc(C)c(CNC(=O)c2cn(CC3CCCO3)nn2)c1C` (stereo not given) to `Cc1cnn(CC2CCCN2C(=O)c2cccc(F)c2F)c1` (stereo not given), the cytotoxicity at 10 µM rises from -2.34% to -1.3%.

Going from `O=C(Nc1nncs1)N1CCCN(C2CCCC2)CC1` to `O=C(Nc1nncs1)N1CCC(CCc2ccc(O)cc2)CC1`, the cytotoxicity at 10 µM rises from -4.31% to 6.81%.

Going from `CCOC(=O)[C@H]1[C@@H](O)C(=O)N(C)C12CCN(C(=O)CC1CCCC1)CC2` to `NC(=O)CSCC(=O)NCC1CCCC1`, the cytotoxicity at 10 µM rises from -1% to 3.15%.

First: CCc1nc(C2CCCN2Cc2nc(CCOC)no2)no1 (stereo not given)
Second: c1coc(-c2nc(CNC3CCCNC3)no2)c1 (stereo not given)
The cytotoxicity at 10 µM of the first is higher: -10.8% for the first, -25.2% for the second.

Going from `O=C(c1ccncc1)N1C[C@@H]2CCN(c3cccnc3)C[C@@H]2C1` to `CCOc1ncccc1C(=O)N1CCCCC1c1nccs1` (stereo not given), the cytotoxicity at 10 µM rises from -71.5% to -8.7%.

Compared with `O=C(NCCc1ccccc1)NCCN1CCC(c2cccs2)CC1`, `c1ccc(Cc2nnc(CN3CCOC(Cn4cccn4)C3)o2)cc1` (stereo not given) is lower in cytotoxicity at 10 µM: -4.16% for the first, -8.48% for the second.

Going from `O=C(NC1CC(F)(F)C1)[C@]12COC[C@H]1CN(Cc1ccsc1)C2` to `CNC(=O)CN1CCOCC2(CN(CCC(F)(F)F)CCO2)C1` (stereo not given), the cytotoxicity at 10 µM rises from -109% to 3.59%.

Going from `Cc1ccc(C(NC(=O)CN2CCc3cncnc3C2)C2CC2)cc1` (stereo not given) to `O=C(NCc1cccnc1N1CCc2ccccc2C1)c1cnc[nH]1`, the cytotoxicity at 10 µM falls from 9.31% to 5.97%.

First: Cc1cc(C)nc(NC2CC(=O)N(C)C2)n1 (stereo not given)
Second: Cc1cc2c(=O)n3c(nc2s1)CCN(C(=O)c1cnn(C)c1C)CC3
The cytotoxicity at 10 µM of the first is higher: 8.61% for the first, 0.359% for the second.

Compared with `CC(C)OCc1ncn2c1CN(CCO)CCC2`, `CN1CCN(CCn2cnc3c(F)cccc3c2=O)CC1` is lower in cytotoxicity at 10 µM: 8.37% for the first, -1.67% for the second.

Going from `O=C(C1CCOCC1)N1CCC2(CCNCC2)C1` to `Cc1ccc(N(C)C2CCN(C(=O)c3n[nH]c4c3CCC4)CC2)nn1`, the cytotoxicity at 10 µM rises from 3.41% to 8%.

First: O=C(CCO)N1CCC2(CCc3ccc(-c4ccoc4)cc32)CC1
Second: CC(=O)N1CC(=O)N(c2cnn(C)c2)CC12CCN(Cc1ccco1)C2 (stereo not given)
The cytotoxicity at 10 µM of the first is higher: 16.1% for the first, 2.41% for the second.

First: Cc1nn(C)c2ncnc(NCc3nncn3C3CCCCC3)c12
Second: CC(=O)N1CCC(c2nccnc2Nc2ncc(C)s2)CC1
The cytotoxicity at 10 µM of the first is lower: -10.2% for the first, 10.1% for the second.

First: Cc1ccc(-c2cc(CNCCn3cc(C)cn3)on2)cc1
Second: CCN(CC)C(=O)c1cc(-c2cccc(Cl)c2)no1
The cytotoxicity at 10 µM of the first is higher: -7.22% for the first, -8.79% for the second.

Going from `Cc1c(Br)cnn1CCC(=O)N(C)Cc1c(Cl)cnn1C` to `Cc1cnc(N2C[C@@H]3C[C@H](C(=O)N(C)C)[C@H](C2)O3)nc1`, the cytotoxicity at 10 µM rises from -13.7% to -2.47%.

Compared with `Cc1ccc2c(c1)C(NC(=O)N(C)C)CC21CCN(C(C)C)CC1` (stereo not given), `Cc1cc(NC(=O)CN(C)C2CCCN(c3cccnn3)C2)on1` (stereo not given) is lower in cytotoxicity at 10 µM: -0.493% for the first, -5.93% for the second.

Compared with `CN1C(=O)CCc2cc(NC(=O)C3CC(=O)N(CC4CC4)C3)ccc21` (stereo not given), `CCC(C(=O)Nc1ccc2nc(C)oc2c1)N1CCCC1=O` (stereo not given) is lower in cytotoxicity at 10 µM: -12.2% for the first, -41.9% for the second.

Compared with `COC(=O)c1sccc1S(=O)(=O)N1CCC(Oc2cccc(C)n2)CC1`, `COc1cccc(S(=O)(=O)N2CCOC(C)(C(N)=O)C2)c1` (stereo not given) is lower in cytotoxicity at 10 µM: 6.48% for the first, 3.08% for the second.

First: Cc1csc(CNc2cnn(C(C)C)c2)n1
Second: CC(C)N(C)S(=O)(=O)N(C)Cc1cnn(Cc2ccccc2)c1
The cytotoxicity at 10 µM of the first is higher: 9.45% for the first, 7.01% for the second.

Going from `COc1cc(C)nc(N2CCN(C(=O)c3ccc[nH]3)CC2)n1` to `Cc1nc2n(n1)CCN(S(=O)(=O)c1ccc(OC(F)(F)F)cc1)C2`, the cytotoxicity at 10 µM falls from -5.11% to -5.86%.

Compared with `CCCN(C(=O)CS(=O)(=O)c1ccccc1)c1cccc(C)c1`, `Cc1ccccc1-n1ccnc1S(=O)(=O)Cc1nsc(N(C)C)n1` is higher in cytotoxicity at 10 µM: 2.08% for the first, 2.56% for the second.

First: Cc1cc(C)n(NC(=O)c2ccc(Cl)cc2Cl)c(=O)c1
Second: Cc1ccc(N2CCCc3sc(C(=O)NCCO)nc32)nn1
The cytotoxicity at 10 µM of the first is lower: -7.05% for the first, 13.3% for the second.

Going from `O=c1oc(-c2ccc(F)cc2)nn1CCc1ccccn1` to `CCCc1cc(CN(C)C2CSCCSC2)n[nH]1`, the cytotoxicity at 10 µM rises from -5.65% to 0.786%.
